# In ChEMBL document CHEMBL4266027, “Cyanobufalins: Cardioactive Toxins from Cyanobacterial Blooms” (J Nat Prod, 2018):
# Key:
# SK-OV-3 = assay: Cytotoxicity against human SKOV3 cells assessed as decrease in cell viability after 72 hrs by MTS assay; type: functional, cell-based; conditions: SK-OV-3, 72 h
# Summary of the method: (§1)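 Cell proliferation assay using the MTS reagent. Compounds were tested as a dilution series, and EC50 values were derived from the concentration–response data.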
# HCT-116 = assay: Cytotoxicity against human HCT116 cells assessed as decrease in cell viability after 72 hrs by MTS assay; type: functional, cell-based; conditions: HCT-116, 72 h; summary of the method: as §1
# HepG2 = assay: Cytotoxicity against human HepG2 cells assessed as decrease in cell viability after 72 hrs by MTS assay; type: functional, cell-based; conditions: HepG2, 72 h; summary of the method: as §1
# MES-SA = assay: Cytotoxicity against human MESSA cells assessed as decrease in cell viability after 72 hrs by MTS assay; type: functional, cell-based; summary of the method: as §1
# MES-SA/Dx5 = assay: Cytotoxicity against human MES-SA/Dx5 cells assessed as decrease in cell viability after 72 hrs by MTS assay; type: functional, cell-based; conditions: MES-SA/Dx5, 72 h; summary of the method: as §1
# 786-0 = assay: Cytotoxicity against human 786-O cells assessed as decrease in cell viability after 72 hrs by MTS assay; type: functional, cell-based; conditions: 786-0, 72 h; summary of the method: as §1
# MCF7 = assay: Cytotoxicity against human MCF7 cells assessed as decrease in cell viability after 72 hrs by MTS assay; type: functional, cell-based; conditions: MCF7, 72 h; summary of the method: as §1
# BXPC-3 = assay: Cytotoxicity against human BxPC3 cells assessed as decrease in cell viability after 72 hrs by MTS assay; type: functional, cell-based; conditions: BXPC-3, 72 h; summary of the method: as §1
# U-87 MG = assay: Cytotoxicity against human U87MG cells assessed as decrease in cell viability after 72 hrs by MTS assay; type: functional, cell-based, U-87MG ATCC; summary of the method: as §1
# NCI-H1975 = assay: Cytotoxicity against human NCI-H1975 cells assessed as decrease in cell viability after 72 hrs by MTS assay; type: functional, cell-based; conditions: NCI-H1975, 72 h; summary of the method: as §1
# HUVEC = assay: Cytotoxicity against human HUVEC cells assessed as decrease in cell viability after 72 hrs by MTS assay; type: cell-based; summary of the method: as §1
# CCRF S-180 = assay: Cytotoxicity against mouse S180 cells assessed as decrease in cell viability after 72 hrs by MTS assay; type: functional, cell-based; conditions: CCRF S-180, 72 h; summary of the method: as §1
smiles,measurement,setting,value
CC1(C)[C@H]2OC(=O)O[C@H]2[C@@H](O)[C@]2(C=O)[C@H]3CC[C@]4(C)[C@@H](c5ccc(=O)oc5)[C@@H](Cl)C[C@]4(O)C3=CC[C@@H]12,EC50,SK-OV-3,530 nM
same,EC50,HCT-116,610 nM
same,EC50,HepG2,1300 nM
same,EC50,MES-SA,940 nM
same,EC50,MES-SA/Dx5,720 nM
same,EC50,786-0,350 nM
same,EC50,MCF7,960 nM
same,EC50,BXPC-3,1000 nM
same,EC50,U-87 MG,610 nM
same,EC50,NCI-H1975,590 nM
same,EC50,HUVEC,800 nM
same,EC50,CCRF S-180,> 20000 nM
